Like-named read-outs stand apart in the source and are kept apart here.
Key:
[1] = system: plasma Aβ fragments; experiment: Plasma Aβ fragments after single and multiple doses; type: in vivo, human; conditions: 275 mg, on Day 1
Outline: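 Healthy adults, oral QD dosing versus placebo, Part B. Pre-dose blood was drawn on Days 1, 2, 4, 7, 10, and 14. Plasma Aβ1–40 was measured by DELFIA (LLOQ 12.1 pg/mL). Log change from baseline was analysed by mixed-model repeated measures: treatment, time, and their interaction as fixed effects, subject as random effect, and log baseline as covariate. Results were expressed as placebo-adjusted reduction.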

[2] = type: in vivo, human; conditions: for AUCtau / Cmax / CL/F / Cmin / Rac (observed accumulation ratio) / Vz/F: geometric mean (% CV); for Tmax: median (range); for t1/2: arithmetic mean±SD
Outline: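 Healthy adults (18–55 y) or older subjects (60–85 y) received oral QD doses for 14 days, fasted on Day 1. Plasma was sampled pre-dose and at 0.5, 1, 2, 4, 8, 12, and 24 h, plus 1.5 h (B8271001) or 6 h (B8271004). Day 14 sampling extended to 120 h. Urine was also collected. Samples were analysed by validated HPLC-MS/MS; plasma LLOQ 0.500 or 5.00 ng/mL, urine LLOQ 0.050 ng/mL. Parameters were derived by non-compartmental analysis.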

[3] = 5 mg QD, Day 14, healthy adults
[4] = 15 mg QD, Day 1, healthy adults
[5] = 15 mg QD, Day 7, healthy adults
[6] = 15 mg QD, Day 14, healthy adults
[7] = 50 mg QD, Day 1, healthy adults
[8] = 50 mg QD, Day 1, healthy older subjects
[9] = 50 mg QD, Day 7, healthy adults
[10] = 50 mg QD, Day 14, healthy adults
[11] = 50 mg QD, Day 14, healthy older subjects
[12] = 50 mg or 125 mg QD, healthy older subjects
[13] = 125 mg QD, Day 1, healthy adults
[14] = 125 mg QD, Day 1, healthy older subjects
[15] = 125 mg QD, Day 7, healthy adults
[16] = 125 mg QD, Day 14, healthy adults
[17] = 125 mg QD, Day 14, healthy older subjects

For `C[C@H]1C[C@H]2CSC(N)=N[C@@]2(c2nc(NC(=O)c3ccc(OC(F)F)cn3)cs2)CO1` [PF-06751979], the “Maximum observed placebo-adjusted reduction in plasma Aβ1–40, multiple doses” value [1] was 88.3%, the AUCtau ([2]; 5 mg QD, Day 1, healthy adults) was 167.7 (18) ng.hr/mL and the Cmax ([2]; 5 mg QD, Day 1, healthy adults) was 10.12 (22) ng/mL. For the same compound, the Tmax ([2]; 5 mg QD, Day 1, healthy adults) was 3.98 (2.03–12.3) h, the AUCtau ([2]; 5 mg QD, Day 7, healthy adults) was 395.2 (20) ng.h/mL and the Cmax ([2]; 5 mg QD, Day 7, healthy adults) was 20.68 (22) ng/mL. For the same compound, the Tmax ([2]; 5 mg QD, Day 7, healthy adults) was 6.02 (3.95–8.05) h, the t1/2 [2, 3] was 37.15 ± 5.20 h and the AUCtau [2, 3] was 422.2 (20) ng.hr/mL. For the same compound, the CL/F [2, 3] was 197.1 (20) mL/min, the Cmax [2, 3] was 22.41 (23) ng/mL and the Cmin [2, 3] was 12.55 (22) ng/mL. The “Rac (observed accumulation ratio)” value [2, 3] was 2.52 (12), the Vz/F [2, 3] was 628.7 (18) L and the Tmax [2, 3] was 4.01 (3.98–8.02) h. The AUCtau [2, 4] was 478.8 (20) ng.hr/mL, the Cmax [2, 4] was 28.90 (22) ng/mL and the Tmax [2, 4] was 4.07 (4.00–7.83) h. For the same compound, the AUCtau [2, 5] was 1149 (12) ng.h/mL, the Cmax [2, 5] was 64.34 (12) ng/mL and the Tmax [2, 5] was 4.02 (2.17–8.03) h. For the same compound, the t1/2 [2, 6] was 30.65 ± 3.19 h, the AUCtau [2, 6] was 1152 (13) ng.hr/mL and the CL/F [2, 6] was 216.9 (12) mL/min. The Cmax [2, 6] was 64.63 (14) ng/mL, the Cmin [2, 6] was 32.75 (14) ng/mL and the “Rac (observed accumulation ratio)” value [2, 6] was 2.41 (14). For the same compound, the Vz/F [2, 6] was 573.2 (12) L, the Tmax [2, 6] was 4.05 (4.02–7.87) h and the AUCtau [2, 7] was 1739 (14) ng.hr/mL. The Cmax [2, 7] was 120.6 (17) ng/mL, the Tmax [2, 7] was 2.99 (1.02–4.07) h and the AUCtau [2, 8] was 1621 (22) ng.hr/mL. For the same compound, the Cmax [2, 8] was 102.9 (25) ng/mL, the Tmax [2, 8] was 4.00 (2.02–7.98) h and the AUCtau [2, 9] was 4181 (20) ng.h/mL. For the same compound, the Cmax [2, 9] was 241.1 (20) ng/mL, the Tmax [2, 9] was 3.83 (1.43–4.07) h and the t1/2 [2, 10] was 37.36 ± 5.91 h. For the same compound, the AUCtau [2, 10] was 4236 (24) ng.hr/mL, the CL/F [2, 10] was 196.9 (24) mL/min and the Cmax [2, 10] was 245.7 (21) ng/mL. For the same compound, the Cmin [2, 10] was 120.4 (25) ng/mL, the “Rac (observed accumulation ratio)” value [2, 10] was 2.43 (15) and the Vz/F [2, 10] was 629.0 (27) L. The Tmax [2, 10] was 3.00 (0.88–8.08) h, the t1/2 [2, 11] was 39.95 ± 3.18 h and the AUCtau [2, 11] was 4505 (20) ng.h/mL. The CL/F [2, 11] was 184.9 (20) mL/min, the Cmax [2, 11] was 256.4 (23) ng/mL and the Cmin [2, 11] was 135.8 (18) ng/mL. The Vz/F [2, 11] was 637.4 (23) L, the Tmax [2, 11] was 4.00 (2.00–4.20) h and the “Median Tmax” value [2, 12] was 4 h. For the same compound, the “Steady state achieved by” value [2, 12] was at most 7 days, the AUCtau [2, 13] was 6380 (15) ng.hr/mL and the Cmax [2, 13] was 442.7 (20) ng/mL. For the same compound, the Tmax [2, 13] was 4.00 (2.00–6.03) h, the AUCtau [2, 14] was 5238 (24) ng.hr/mL and the Cmax [2, 14] was 377.1 (30) ng/mL. The Tmax [2, 14] was 4.00 (2.00–4.03) h, the AUCtau [2, 15] was 13810 (16) ng.h/mL and the Cmax [2, 15] was 818.7 (19) ng/mL. For the same compound, the Tmax [2, 15] was 3.00 (2.00–6.00) h, the t1/2 [2, 16] was 30.73 ± 5.75 h and the AUCtau [2, 16] was 13990 (14) ng.hr/mL. The CL/F [2, 16] was 149.0 (14) mL/min, the Cmax [2, 16] was 837.6 (16) ng/mL and the Cmin [2, 16] was 390.3 (18) ng/mL. For the same compound, the “Rac (observed accumulation ratio)” value [2, 16] was 2.19 (11), the Vz/F [2, 16] was 390.5 (23) L and the Tmax [2, 16] was 4.00 (2.00–12.00) h. For the same compound, the t1/2 [2, 17] was 40.76 ± 3.90 h, the AUCtau [2, 17] was 14750 (23) ng.h/mL and the CL/F [2, 17] was 141.4 (23) mL/min. The Cmax [2, 17] was 879.4 (28) ng/mL.

Reference: paper PMC6839502 (Journal of Alzheimer's Disease, 2019)
